Columns and labels:
[1] = molecular target: T1, Adenosine receptor A3 (Homo sapiens, UniProt P0DMS8); experiment: Displacement of [125I]ABMECA from human adenosine A3 receptor expressed in CHO cells
T1 sequence (P0DMS8 whole entry): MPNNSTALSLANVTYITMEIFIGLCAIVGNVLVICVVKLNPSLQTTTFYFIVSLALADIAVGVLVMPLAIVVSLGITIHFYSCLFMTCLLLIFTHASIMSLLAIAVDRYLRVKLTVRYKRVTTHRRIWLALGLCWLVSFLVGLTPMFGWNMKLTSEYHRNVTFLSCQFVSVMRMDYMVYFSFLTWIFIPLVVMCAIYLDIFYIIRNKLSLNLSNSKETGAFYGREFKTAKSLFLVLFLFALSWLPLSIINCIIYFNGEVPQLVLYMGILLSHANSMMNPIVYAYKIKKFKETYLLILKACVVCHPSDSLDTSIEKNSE

[2] = molecular target: Adenosine receptor A2a (Homo sapiens, UniProt P29274); experiment: Displacement of [3H]CGS-21680 from human adenosine A2A receptor expressed in CHO cells; type: cell-based; set-up: concentration or dose not given beside the values
[3] = molecular target: T2, Adenosine receptor A1 (Homo sapiens, UniProt P30542); experiment: Displacement of [3H]CHA from human adenosine A1 receptor expressed in CHO cells; type: cell-based
T2 sequence (P30542 whole entry): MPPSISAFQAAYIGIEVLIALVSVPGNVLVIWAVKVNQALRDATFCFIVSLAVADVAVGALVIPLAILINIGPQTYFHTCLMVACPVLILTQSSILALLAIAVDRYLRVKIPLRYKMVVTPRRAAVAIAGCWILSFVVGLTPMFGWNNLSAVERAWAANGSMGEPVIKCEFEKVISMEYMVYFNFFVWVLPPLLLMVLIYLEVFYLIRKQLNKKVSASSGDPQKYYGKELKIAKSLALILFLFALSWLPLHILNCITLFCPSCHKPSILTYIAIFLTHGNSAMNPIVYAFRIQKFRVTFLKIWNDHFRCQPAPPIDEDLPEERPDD
In short: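 Human A1 in CHO cell membranes, pretreated with adenosine deaminase 2 IU/mL for 30 min at 37 °C. 50 µg protein per assay incubated with 1 nM [³H]CHA and 6–8 agonist concentrations in 50 mM Tris-HCl pH 7.4 for 150 min at 25 °C. Nonspecific binding defined by 10 µM CHA. Separated by GF/B filtration, counted by scintillation. Ki from IC50 via Cheng–Prusoff.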

[4] = molecular target: T3, Adenosine receptor A2b (Homo sapiens, UniProt P29275); experiment: Agonist activity at human adenosine A2B receptor expressed in CHO cells assessed as stimulation of cAMP production; type: functional, cell-based
T3 sequence (P29275 whole entry): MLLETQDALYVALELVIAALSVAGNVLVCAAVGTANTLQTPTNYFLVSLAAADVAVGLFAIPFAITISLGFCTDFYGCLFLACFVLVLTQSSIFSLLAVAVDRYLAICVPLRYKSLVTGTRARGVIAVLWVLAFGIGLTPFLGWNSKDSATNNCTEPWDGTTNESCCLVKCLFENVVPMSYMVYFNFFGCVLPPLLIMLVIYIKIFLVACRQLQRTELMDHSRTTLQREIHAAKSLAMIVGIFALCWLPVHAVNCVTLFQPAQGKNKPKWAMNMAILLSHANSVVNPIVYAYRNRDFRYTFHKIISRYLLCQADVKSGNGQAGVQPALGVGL
In short: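 CHO cells stably expressing human A2B, grown in DMEM/F12 with 10% serum and G418, trypsinized and pelleted. 1 × 10⁶ cells/assay preincubated 10 min at 37 °C with adenosine deaminase 2 IU/mL and Ro 20-1724. Ligands at 1 nM–10 µM added for 5 min, stopped with cold 6% TCA, ether-extracted. cAMP read by [³H]cAMP competition protein binding. EC50 from sigmoid non-linear regression; 3–4 experiments in duplicate.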

Sequence of Adenosine receptor A2a (P29274 whole entry): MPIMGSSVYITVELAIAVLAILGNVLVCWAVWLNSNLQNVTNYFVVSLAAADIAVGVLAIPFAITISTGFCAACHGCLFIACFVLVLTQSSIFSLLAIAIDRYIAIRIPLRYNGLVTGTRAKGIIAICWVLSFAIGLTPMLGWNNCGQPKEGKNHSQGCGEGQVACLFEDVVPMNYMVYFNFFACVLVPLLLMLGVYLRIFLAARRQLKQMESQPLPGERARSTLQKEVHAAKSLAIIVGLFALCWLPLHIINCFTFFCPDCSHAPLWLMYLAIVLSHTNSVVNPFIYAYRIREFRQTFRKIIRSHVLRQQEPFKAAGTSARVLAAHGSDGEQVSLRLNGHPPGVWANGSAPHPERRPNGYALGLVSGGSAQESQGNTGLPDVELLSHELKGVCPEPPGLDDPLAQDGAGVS

Compound	Ki [1] [nM]	Activity [2] [%]	Ki [2] [nM]	Ki [3] [nM]	EC50 [4] [nM]
CCNC(=O)[C@H]1O[C@@H](n2cnc3c(Nc4ccc(OCC(=O)Nc5ccncc5)cc4)ncnc32)[C@H](O)[C@@H]1O	42.3	37	> 1000	11.2	32.3
CCNC(=O)[C@H]1O[C@@H](n2cnc3c(Nc4ccc(OCC(=O)Nc5ccc(Br)cc5)cc4)ncnc32)[C@H](O)[C@@H]1O	36.4	26	> 1000	3.5	10.5
CCNC(=O)[C@H]1O[C@@H](n2cnc3c(Nc4ccc(OCC(=O)NC5CCCCC5)cc4)nc(Cl)nc32)[C@H](O)[C@@H]1O	95.8	46	> 1000	30.8	302
CCNC(=O)[C@H]1O[C@@H](n2cnc3c(Nc4ccc(OCC(=O)NC5CCCCC5)cc4)ncnc32)[C@H](O)[C@@H]1O	72.5	40	> 1000	16.2	315
CCNC(=O)[C@H]1O[C@@H](n2cnc3c(Nc4ccc(OCC(=O)Nc5ccc(OC)c(OC)c5)cc4)ncnc32)[C@H](O)[C@@H]1O	53.2	30	> 1000	7.7	45.4
CCNC(=O)[C@H]1O[C@@H](n2cnc3c(Nc4ccc(OCC(=O)Nc5ccc(C(C)(C)C)cc5)cc4)ncnc32)[C@H](O)[C@@H]1O	40.2	1	> 1000	18.6	16.4
CCNC(=O)[C@H]1O[C@@H](n2cnc3c(Nc4ccc(OCC(=O)NCc5ccccc5)cc4)nc(Cl)nc32)[C@H](O)[C@@H]1O	75.7	49	> 1000	22.6	175
CCNC(=O)[C@H]1O[C@@H](n2cnc3c(Nc4ccc(OCC(=O)Nc5ccccc5C(F)(F)F)cc4)ncnc32)[C@H](O)[C@@H]1O	115	1	> 1000	31.6	107
CCNC(=O)[C@H]1O[C@@H](n2cnc3c(Nc4ccc(OCC(=O)Nc5ccc6c(c5)OCO6)cc4)ncnc32)[C@H](O)[C@@H]1O	81.4	5	> 1000	8.4	35.5
CCNC(=O)[C@H]1O[C@@H](n2cnc3c(Nc4ccc(OCC(=O)Nc5ccc(I)cc5)cc4)ncnc32)[C@H](O)[C@@H]1O	85.2	28	> 1000	5.2	30.2
CCNC(=O)[C@H]1O[C@@H](n2cnc3c(Nc4ccc(OCC(=O)NCc5ccccc5)cc4)ncnc32)[C@H](O)[C@@H]1O	82.7	49	> 1000	20.4	150
CCNC(=O)[C@H]1O[C@@H](n2cnc3c(Nc4ccc(OCC(=O)Nc5ccc(Cl)cc5)cc4)ncnc32)[C@H](O)[C@@H]1O	34.2	35	> 1000	3.1	12.3
CCNC(=O)[C@H]1O[C@@H](n2cnc3c(Nc4ccc(OCC(=O)Nc5ccccc5)cc4)ncnc32)[C@H](O)[C@@H]1O	38.4	45	> 1000	8.5	7.3
CCNC(=O)[C@H]1O[C@@H](n2cnc3c(Nc4ccc(OCC(=O)Nc5cc(OC)cc(OC)c5)cc4)ncnc32)[C@H](O)[C@@H]1O	78.6	13	> 1000	15.3	53.6
CCNC(=O)[C@H]1O[C@@H](n2cnc3c(Nc4ccc(OCC(=O)Nc5ccc(OC)cc5)cc4)ncnc32)[C@H](O)[C@@H]1O	25.3	42	> 1000	4.7	32.4
CCNC(=O)[C@H]1O[C@@H](n2cnc3c(Nc4ccc(OCC(=O)Nc5ccc(N6CCOCC6)cc5)cc4)ncnc32)[C@H](O)[C@@H]1O	320	1	> 1000	77.5	300
CCNC(=O)[C@H]1O[C@@H](n2cnc3c(Nc4ccc(OCC(=O)Nc5ccc(F)cc5)cc4)ncnc32)[C@H](O)[C@@H]1O	72.3	48	> 1000	2.3	15.2
CCNC(=O)[C@H]1O[C@@H](n2cnc3c(Nc4ccc(OCC(=O)NCc5ccc(OC)cc5)cc4)ncnc32)[C@H](O)[C@@H]1O	65.4	1	> 1000	28.3	240
CCNC(=O)[C@H]1O[C@@H](n2cnc3c(Nc4ccc(OCC(=O)Nc5ccc(OC)cc5)cc4)nc(Cl)nc32)[C@H](O)[C@@H]1O	101	27	> 1000	50.4	360
CCNC(=O)[C@H]1O[C@@H](n2cnc3c(Nc4ccc(OCC(=O)Nc5ccccc5)cc4)nc(Cl)nc32)[C@H](O)[C@@H]1O	107	36	> 1000	30.5	42.6
